Data reported in ChEMBL document CHEMBL3808334, “Synthesis and in vitro evaluation of novel triazine analogues as anticancer agents and their interaction studies with bovine serum albumin” (Eur J Med Chem, 2016).

Key:
[1] = Growth inhibition of human colon cancer cells incubated for 48 hrs by sulforhodamine B assay; format: functional; conditions: Cancer cell lines; for CC50: read-out: LC50 (the source's name)
[2] = test system: NCI-H322M; test: Growth inhibition of human NCI-H322M cells incubated for 48 hrs by sulforhodamine B assay; format: functional
How it was run: (§1)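 Cells were plated at 5,000–40,000 per well according to doubling time and preincubated 24 h at 37 °C in 5% CO2; time-zero plates were then TCA-fixed. Five concentrations (10-fold or ½-log dilutions, DMSO stock) were incubated 48 h. Cells were TCA-fixed, stained with 0.4% SRB and read at 515 nm. GI50 was taken where [(Ti−Tz)/(C−Tz)]×100 = 50.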

[3] = Growth inhibition of human OVCAR3 cells assessed as cell growth at 10 uM incubated for 48 hrs by sulforhodamine B assay; format: functional; conditions: OVCAR-3, 48 h, read-out: Activity
[4] = test system: SN12C; test: Growth inhibition of human SN12C cells assessed as cell growth at 10^-8 M incubated for 48 hrs by sulforhodamine B assay; format: functional; conditions: read-out: Activity
[5] = test system: M14; test: Growth inhibition of human M14 cells assessed as cell growth at 10 uM incubated for 48 hrs by sulforhodamine B assay; format: functional; conditions: M14, 48 h, read-out: Activity
[6] = Growth inhibition of human HL-60(TB) cells assessed as cell growth at 10^-4 M incubated for 48 hrs by sulforhodamine B assay; format: functional; conditions: HL-60, 48 h, read-out: Activity
How it was run: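 Cells plated at 5,000–40,000/well according to doubling time and preincubated 24 h at 37 °C, 5% CO₂, with time-zero plates TCA-fixed. Drugs were kept as DMSO concentrates at 400× the top concentration and diluted in medium with 50 µg/ml gentamicin. Five 10-fold or ½-log dilutions were run for 48 h, followed by SRB staining and A515. Percent growth = (Ti−Tz)/(C−Tz)×100, or (Ti−Tz)/Tz×100 when Ti<Tz.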

[7] = test system: SK-MEL-5; test: Growth inhibition of human SK-MEL-5 cells assessed as cell growth at 10^-5 M incubated for 48 hrs by sulforhodamine B assay; format: functional; conditions: SK-MEL-5, 48 h, read-out: Activity
[8] = Growth inhibition of human UACC62 cells assessed as cell growth at 10^-8 M incubated for 48 hrs by sulforhodamine B assay; format: functional; conditions: UACC-62, 48 h, read-out: Activity
[9] = Growth inhibition of human HCC2998 cells assessed as cell growth at 10^-4 M incubated for 48 hrs by sulforhodamine B assay; format: functional; conditions: HCC 2998, 48 h, read-out: Activity
[10] = Growth inhibition of human SNB19 cells incubated for 48 hrs by sulforhodamine B assay; format: functional; conditions: SNB-19, 48 h; how it was run: as §1
[11] = Growth inhibition of human PC3 cells assessed as cell growth at 10^-7 M incubated for 48 hrs by sulforhodamine B assay; format: functional; conditions: PC-3, 48 h, read-out: Activity
[12] = test system: T47D; test: Growth inhibition of human T47D cells assessed as cell growth at 10 uM incubated for 48 hrs by sulforhodamine B assay; format: functional; conditions: read-out: Activity
[13] = test system: T47D; test: Growth inhibition of human T47D cells assessed as cell growth at 10^-7 M incubated for 48 hrs by sulforhodamine B assay; format: functional; conditions: read-out: Activity
[14] = Growth inhibition of human HCT15 cells assessed as cell growth at 10^-7 M incubated for 48 hrs by sulforhodamine B assay; format: functional; conditions: HCT-15, 48 h, read-out: Activity
How it was run: (§2)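 Cells seeded at 5,000–40,000/well according to doubling time and preincubated 24 h at 37 °C, 5% CO2. Time-zero plates were TCA-fixed. DMSO concentrate was diluted in medium with 50 µg/ml gentamicin to give five concentrations (10-fold or ½ log steps), then exposed 48 h. Cells were TCA-fixed, stained with 0.4% SRB and read at 515 nm. Percent growth was taken against time-zero and control; GI50, TGI and LC50 derived.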

[15] = target: Albumin (Bos taurus, UniProt P02769); test: Binding affinity to bovine serum albumin assessed as enhancement in emission spectra up to 20 uM by fluorescence spectroscopic analysis relative to control; format: ADME; conditions: cattle, isolated protein
Albumin, sequence (P02769 whole entry): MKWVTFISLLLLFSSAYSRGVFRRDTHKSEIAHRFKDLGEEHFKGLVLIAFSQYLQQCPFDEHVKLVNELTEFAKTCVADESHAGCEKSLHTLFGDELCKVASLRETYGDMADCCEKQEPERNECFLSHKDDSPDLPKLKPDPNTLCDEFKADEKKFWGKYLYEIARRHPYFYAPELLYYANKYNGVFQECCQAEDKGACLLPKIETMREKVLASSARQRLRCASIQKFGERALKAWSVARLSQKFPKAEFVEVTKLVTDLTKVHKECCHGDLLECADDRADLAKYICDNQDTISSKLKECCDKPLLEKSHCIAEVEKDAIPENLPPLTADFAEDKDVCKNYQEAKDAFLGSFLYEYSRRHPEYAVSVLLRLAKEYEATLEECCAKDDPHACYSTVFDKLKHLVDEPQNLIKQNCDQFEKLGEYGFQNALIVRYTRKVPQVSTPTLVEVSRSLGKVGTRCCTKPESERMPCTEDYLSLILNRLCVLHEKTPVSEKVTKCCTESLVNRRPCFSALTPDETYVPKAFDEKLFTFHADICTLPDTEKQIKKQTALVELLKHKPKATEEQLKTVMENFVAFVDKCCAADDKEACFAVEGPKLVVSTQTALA
How it was run: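 Fluorescence titration of 10 µM BSA in 0.1 M phosphate buffer pH 7.4 with compound at 0–20 µM, diluted from DMSO stocks. Excitation 280 nm, slit 10 nm, 1 cm quartz cell, 300 K. Changes in the 350 nm Trp emission, new bands near 370–373 nm and isoemissive points are read against BSA alone.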

[16] = Growth inhibition of human Caki1 cells assessed as cell growth at 10^-8 M incubated for 48 hrs by sulforhodamine B assay; format: functional; conditions: CAKI-1, 48 h, read-out: Activity; how it was run: as §2
[17] = test system: T47D; test: Growth inhibition of human T47D cells assessed as cell growth at 10^-8 M incubated for 48 hrs by sulforhodamine B assay; format: functional; conditions: read-out: Activity
[18] = Growth inhibition of human UO31 cells assessed as cell growth at 10^-6 M incubated for 48 hrs by sulforhodamine B assay; format: functional; conditions: UO-31, 48 h, read-out: Activity
[19] = test system: M14; test: Growth inhibition of human M14 cells incubated for 48 hrs by sulforhodamine B assay; format: functional; conditions: M14, 48 h; how it was run: as §1
[20] = test system: U-251; test: Growth inhibition of human U251 cells assessed as cell growth at 10^-4 M incubated for 48 hrs by sulforhodamine B assay; format: functional; conditions: U-251, 48 h, read-out: Activity
[21] = test system: HT-29; test: Growth inhibition of human HT-29 cells assessed as cell growth at 10^-4 M incubated for 48 hrs by sulforhodamine B assay; format: functional; conditions: HT-29, 48 h, read-out: Activity
[22] = test system: NCI-H460; test: Growth inhibition of human NCI-H460 cells assessed as cell growth at 10^-6 M incubated for 48 hrs by sulforhodamine B assay; format: functional; conditions: NCI-H460, 48 h, read-out: Activity
[23] = Growth inhibition of human Hs 578T cells incubated for 48 hrs by sulforhodamine B assay; format: functional; how it was run: as §1
[24] = Growth inhibition of human SKOV3 cells assessed as cell growth at 10 uM incubated for 48 hrs by sulforhodamine B assay; format: functional; conditions: SK-OV-3, 48 h, read-out: Activity
[25] = test system: MDA-MB-231; test: Growth inhibition of human MDA-MB-231 cells assessed as cell growth at 10^-4 M incubated for 48 hrs by sulforhodamine B assay; format: functional; conditions: MDA-MB-231, 48 h, read-out: Activity
[26] = test system: NCI-H23; test: Growth inhibition of human NCI-H23 cells assessed as cell growth at 10^-5 M incubated for 48 hrs by sulforhodamine B assay; format: functional; conditions: NCI-H23, 48 h, read-out: Activity
[27] = read-out: LC50 (the source's name)
[28] = read-out: pLC50 (the source's name) (converted)

Which results are given for `Fc1ccc(-c2nc(Nc3ccc(-c4nc5ccccc5[nH]4)cc3)nc(N3CCOCC3)n2)cc1`?
GI50 [1]: 2.15 µM; TGI [1]: 4.73 µM; CC50 [1]: 7.9 µM; GI50 ([2]; read-out: GI50): 3.62 µM; CC50 [2, 27]: > 100 µM; TGI ([2]; read-out: TGI): > 100 µM; GI50 ([2]; read-out: pGI50 (converted)): 3.63 µM; CC50 [2, 28]: > 100 µM; TGI ([2]; read-out: pTGI (converted)): > 100 µM; growth at 10 µM [3]: 5.15%; growth at 0.01 µM [4]: 95%; growth at 10 µM [5]: -7.64%; growth at 100 µM [6]: -20%; growth at 10 µM [7]: -87%; growth at 0.01 µM [8]: 91%; growth at 100 µM [9]: 2%; GI50 ([10]; read-out: GI50): 3.49 µM; CC50 [10, 27]: > 100 µM; TGI ([10]; read-out: TGI): > 100 µM; GI50 ([10]; read-out: pGI50 (converted)): 3.47 µM; CC50 [10, 28]: > 100 µM; TGI ([10]; read-out: pTGI (converted)): > 100 µM; growth at 0.1 µM [11]: 105%; growth at 10 µM [12]: 16.1%; growth at 0.1 µM [13]: 93%; growth at 0.1 µM [14]: 98%; Activity [15]: 71.83%; growth at 0.01 µM [16]: 94%; growth at 0.01 µM [17]: 101%; growth at 1 µM [18]: 90%; GI50 ([19]; read-out: GI50): 1.94 µM; CC50 [19, 27]: 8.37 µM; TGI ([19]; read-out: TGI): 4.03 µM; GI50 ([19]; read-out: pGI50 (converted)): 1.95 µM; CC50 [19, 28]: 8.32 µM; TGI ([19]; read-out: pTGI (converted)): 4.07 µM; growth at 100 µM [20]: -33%; growth at 100 µM [21]: -43%; growth at 1 µM [22]: 97%; GI50 ([23]; read-out: GI50): 1.76 µM; CC50 [23, 27]: > 100 µM; TGI ([23]; read-out: TGI): 6.96 µM; GI50 ([23]; read-out: pGI50 (converted)): 1.78 µM; CC50 [23, 28]: > 100 µM; TGI ([23]; read-out: pTGI (converted)): 6.92 µM; growth at 10 µM [24]: 19.6%; growth at 100 µM [25]: -33%

Which GI50 [1] does the source give for `c1ccc(-c2nc(Nc3ccc(-c4nc5ccccc5[nH]4)cc3)nc(N3CCOCC3)n2)cc1` here?
Its GI50 is 0.99 µM.

And the TGI [1]?
Its TGI is 2.55 µM.

What about the CC50 [1] of the same compound?
Its CC50 is 6.53 µM.

And the GI50 ([2]; read-out: GI50)?
The GI50 was 1.65 µM.

And the CC50 [2, 27]?
Its CC50 is 6.67 µM.

And the TGI ([2]; read-out: TGI)?
The TGI was 3.31 µM.

And the GI50 ([2]; read-out: pGI50 (converted))?
The GI50 was 1.66 µM.

And the CC50 [2, 28]?
Its CC50 is 6.61 µM.

What about the TGI ([2]; read-out: pTGI (converted)) of the same compound?
The TGI was 3.31 µM.

What about the growth at 10 µM [3] of the same compound?
The growth at 10 µM was -73.4%.

What about the growth at 0.01 µM [4] of the same compound?
The growth at 0.01 µM was 96%.

And the growth at 10 µM [5]?
The growth at 10 µM was -80.7%.

What about the growth at 100 µM [6] of the same compound?
The growth at 100 µM was -56%.

And the growth at 10 µM [7]?
The growth at 10 µM was -92%.

What about the growth at 0.01 µM [8] of the same compound?
The growth at 0.01 µM was 94%.

And the growth at 100 µM [9]?
The growth at 100 µM was -48%.

What about the GI50 ([10]; read-out: GI50) of the same compound?
The GI50 was 1.96 µM.

What about the TGI ([10]; read-out: TGI) of the same compound?
Its TGI is 4.32 µM.

And the GI50 ([10]; read-out: pGI50 (converted))?
The GI50 was 1.95 µM.

And the TGI ([10]; read-out: pTGI (converted))?
Its TGI is 4.37 µM.

What about the growth at 0.1 µM [11] of the same compound?
The growth at 0.1 µM was 106%.

And the growth at 10 µM [12]?
The growth at 10 µM was -62.3%.

What about the growth at 0.1 µM [13] of the same compound?
Its growth at 0.1 µM is 109%.

What about the growth at 0.1 µM [14] of the same compound?
Its growth at 0.1 µM is 92%.

What about the Activity [15] of the same compound?
Its Activity is 22.78%.

What about the growth at 0.01 µM [16] of the same compound?
Its growth at 0.01 µM is 91%.

And the growth at 0.01 µM [17]?
Its growth at 0.01 µM is 103%.

What about the growth at 1 µM [18] of the same compound?
The growth at 1 µM was 68%.

And the GI50 ([19]; read-out: GI50)?
Its GI50 is 1.34 µM.

And the CC50 [19, 27]?
Its CC50 is 6.3 µM.

What about the TGI ([19]; read-out: TGI) of the same compound?
The TGI was 2.9 µM.

What about the GI50 ([19]; read-out: pGI50 (converted)) of the same compound?
Its GI50 is 1.35 µM.

What about the CC50 [19, 28] of the same compound?
Its CC50 is 6.31 µM.

What about the TGI ([19]; read-out: pTGI (converted)) of the same compound?
Its TGI is 2.88 µM.

And the growth at 100 µM [20]?
The growth at 100 µM was -69%.

And the growth at 100 µM [21]?
Its growth at 100 µM is -76%.

And the growth at 1 µM [22]?
Its growth at 1 µM is 45%.

What about the GI50 ([23]; read-out: GI50) of the same compound?
The GI50 was 1.89 µM.

And the CC50 [23, 27]?
Its CC50 is over 100 µM.

What about the TGI ([23]; read-out: TGI) of the same compound?
The TGI was 6.04 µM.

What about the GI50 ([23]; read-out: pGI50 (converted)) of the same compound?
Its GI50 is 1.91 µM.

And the CC50 [23, 28]?
The CC50 was over 100 µM.

And the TGI ([23]; read-out: pTGI (converted))?
The TGI was 6.03 µM.

And the growth at 10 µM [24]?
Its growth at 10 µM is -30.3%.

And the growth at 100 µM [25]?
The growth at 100 µM was -60%.

And the growth at 10 µM [26]?
Its growth at 10 µM is -44%.
